Common to all, as to assay type: functional, cell-based
One assay concerns HeLa. As to the kind of experiment: Cytotoxicity against human HeLa cells by MTT assay. Summed up: (§1)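 Cells grown in RPMI-1640 with 10% (v/v) fetal calf serum, penicillin and streptomycin, at 37 °C in humidified 5% CO2. Compounds dissolved as DMSO stocks, with final DMSO in the medium at 2% (v/v) or lower. Run in 96-well microtitre cultures with MTT staining, following a published procedure with slight modification.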
For orientation: Formazan colour is commonly taken as a measure of viable cells.

A further assay concerns Bel-7402. As to the kind of experiment: Cytotoxicity against human Bel7402 cells by MTT assay. Summed up: as §1
The next assay has as its system BGC-823. The experiment in a line: Cytotoxicity against human BGC823 cells by MTT assay. A digest of the protocol:
as §1

A further assay has as its system HepG2. As to the kind of experiment: Cytotoxicity against human HepG2 cells by MTT assay. A digest of the protocol:
as §1

Another assay concerns MCF7. As to the kind of experiment: Cytotoxicity against human MCF7 cells by MTT assay. Summed up: as §1

In ChEMBL document CHEMBL1153847, “Synthesis and in vitro cytotoxic evaluation of novel 3,4,5-trimethoxyphenyl substituted beta-carboline derivatives” (Eur J Med Chem, 2009) one finds IC50 data, which are given here for 24 compounds.

For `COc1cc(-c2nc(C(=O)O)cc3c4ccccc4n(C)c23)cc(OC)c1OC`, the IC50 (as a rule, the concentration needed to halve the response being measured) with HeLa was above 100 µM; in the assay on Bel-7402, above 100 µM; in the assay with BGC-823, 91.1 µM; in the assay with HepG2, above 100 µM; in the assay on MCF7 it was above 100 µM.
On to `CCCCn1c2ccccc2c2cc(C(=O)O)nc(-c3cc(OC)c(OC)c(OC)c3)c21`, for which the 50% inhibitory concentration (IC50) with HeLa is above 100 µM; in the assay with Bel-7402 it was above 100 µM; in the assay on BGC-823, 51.1 µM; in the assay with HepG2, above 100 µM; in the assay on MCF7, above 100 µM.
Regarding `CCn1c2ccccc2c2cc(C(=O)NCCO)nc(-c3cc(OC)c(OC)c(OC)c3)c21`, the IC50 is above 100 µM with HeLa; above 100 µM with Bel-7402; 74.7 µM in the assay with BGC-823; above 100 µM in the assay with HepG2; 53.8 µM in the assay with MCF7.
On to `CCCCn1c2ccccc2c2cc(C(=O)NCCO)nc(-c3cc(OC)c(OC)c(OC)c3)c21`, for which the IC50 is above 100 µM with HeLa; above 100 µM in the assay on Bel-7402; 37.2 µM in the assay on BGC-823; 87.4 µM in the assay with HepG2; 31.6 µM in the assay with MCF7.
With `COc1cc(-c2nc(CO)cc3c4ccccc4n(C)c23)cc(OC)c1OC`, the IC50 in the assay with HeLa, in the assay with Bel-7402, in the assay with BGC-823, in the assay on HepG2 and in the assay with MCF7 was above 100 µM each time.
Take `CCn1c2ccccc2c2cc(C=O)nc(-c3cc(OC)c(OC)c(OC)c3)c21`: the IC50 in the assay on HeLa, in the assay on Bel-7402, with BGC-823, in the assay on HepG2 and with MCF7 was above 100 µM in each case.
As to `COc1cc(-c2nc(C=O)cc3c4ccccc4n(CCCc4ccccc4)c23)cc(OC)c1OC`, the IC50 with HeLa, in the assay on Bel-7402, in the assay on BGC-823, in the assay with HepG2 and in the assay with MCF7 was above 100 µM throughout.
As to `COc1cc(-c2nccc3c2[nH]c2ccccc23)cc(OC)c1OC`, the IC50 with HeLa was 19.6 µM; with Bel-7402 it was 43.8 µM; in the assay on BGC-823, 43.1 µM; with HepG2 it was 63.2 µM; in the assay with MCF7 it was 31.7 µM.
The corresponding values for `COc1cc(-c2nccc3c4ccccc4n(C)c23)cc(OC)c1OC` are 71.8 µM, 91.1 µM, 43.2 µM, 86.8 µM and 74.2 µM.
For `CCn1c2ccccc2c2ccnc(-c3cc(OC)c(OC)c(OC)c3)c21`, in that order: 50.9 µM, 43.9 µM, 35.2 µM, above 100 µM and 72.7 µM.
Regarding `CCCCn1c2ccccc2c2ccnc(-c3cc(OC)c(OC)c(OC)c3)c21`, the IC50 in the assay with HeLa was found to be 44.2 µM; in the assay on Bel-7402, 42.5 µM; in the assay with BGC-823, 27.5 µM; in the assay on HepG2, 51.9 µM; with MCF7, 51.8 µM.
For `CCn1c2ccccc2c2cc(CO)nc(-c3cc(OC)c(OC)c(OC)c3)c21`, in that order: above 100 µM, above 100 µM, above 100 µM, above 100 µM and above 100 µM.
For `CCOC(=O)c1cc2c([nH]c3ccccc32)c(-c2cc(OC)c(OC)c(OC)c2)n1`, in that order: above 100 µM, above 100 µM, 96.6 µM, above 100 µM and 92.3 µM.
The corresponding values for `CCOC(=O)c1cc2c3ccccc3n(C)c2c(-c2cc(OC)c(OC)c(OC)c2)n1` are above 100 µM, above 100 µM, 56.6 µM, above 100 µM and above 100 µM.
Take `CCCCn1c2ccccc2c2cc(C(=O)OCC)nc(-c3cc(OC)c(OC)c(OC)c3)c21`: the IC50 is above 100 µM in the assay on HeLa; above 100 µM in the assay with Bel-7402; 27.3 µM in the assay on BGC-823; above 100 µM in the assay on HepG2; 43.6 µM in the assay with MCF7.
As for `CCOC(=O)c1cc2c3ccccc3n(CCCc3ccccc3)c2c(-c2cc(OC)c(OC)c(OC)c2)n1`, the IC50 is above 100 µM with HeLa; above 100 µM in the assay with Bel-7402; 95.4 µM with BGC-823; above 100 µM with HepG2; above 100 µM in the assay with MCF7.
Consider `COc1cc(-c2nc(CO)cc3c4ccccc4n(CCCc4ccccc4)c23)cc(OC)c1OC`, for which the IC50 in the assay on HeLa, with Bel-7402, with BGC-823, in the assay with HepG2 and in the assay with MCF7 was above 100 µM throughout.
On to `COc1cc(-c2nc(C(=O)NCCO)cc3c4ccccc4n(C)c23)cc(OC)c1OC`, for which the IC50 is above 100 µM in the assay with HeLa; above 100 µM with Bel-7402; 90.9 µM in the assay on BGC-823; above 100 µM with HepG2; 95.5 µM in the assay on MCF7.
As to `CCn1c2ccccc2c2cc(C(=O)O)nc(-c3cc(OC)c(OC)c(OC)c3)c21`, the IC50 with HeLa is above 100 µM; in the assay with Bel-7402 it was 61.4 µM; with BGC-823, 66.5 µM; in the assay with HepG2 it was above 100 µM; in the assay on MCF7, above 100 µM.
As for `CCOC(=O)c1cc2c3ccccc3n(CC)c2c(-c2cc(OC)c(OC)c(OC)c2)n1`, the IC50 in the assay with HeLa was above 100 µM; in the assay with Bel-7402 it was above 100 µM; in the assay on BGC-823 it was 53.2 µM; in the assay with HepG2, above 100 µM; in the assay on MCF7 it was above 100 µM.
In the case of `CCCCn1c2ccccc2c2cc(CO)nc(-c3cc(OC)c(OC)c(OC)c3)c21`, the IC50 in the assay with HeLa, in the assay with Bel-7402, in the assay with BGC-823, in the assay on HepG2 and in the assay on MCF7 was above 100 µM throughout.
For the compound `COc1cc(-c2nc(C=O)cc3c4ccccc4n(C)c23)cc(OC)c1OC`, the IC50 in the assay on HeLa, in the assay with Bel-7402, in the assay with BGC-823, in the assay with HepG2 and in the assay with MCF7 was above 100 µM each time.
Turning to `CCCCn1c2ccccc2c2cc(C=O)nc(-c3cc(OC)c(OC)c(OC)c3)c21`, the IC50 in the assay on HeLa, with Bel-7402, in the assay with BGC-823, with HepG2 and in the assay on MCF7 was above 100 µM throughout.
Take `COc1ccc2c(c1)[nH]c1c(C)nccc12` [HARMINE]: the concentration for half-maximal inhibition (IC50) in the assay on HeLa came to 60 µM; in the assay on Bel-7402, 54 µM; in the assay on BGC-823, 68 µM; in the assay with HepG2, 46 µM; with MCF7 it was 72 µM.
